# Sampled rows, rich in hits. Any-hit rate of the full collection: about 2%.
# Runt-CBFb FRET – inhibitors of RUNX1 Runt–CBFb binding, primary screen, biochemical, FRET, Cerulean-Runt, Venus-CBFb, uHTS | Runt-related transcription factor 1 (Homo sapiens) + Core-binding factor subunit beta … | Cerulean-Runt/Venus-CBFb FRET ratio 530/480, 1 h | inhibition, % at 20 µM | actives 0.46% (n = 220,000);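 active means inhibition over about 50% at 20 µM in the single-dose screen, limit read from the data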
# Target sequence (Q01196 whole entry, looked up): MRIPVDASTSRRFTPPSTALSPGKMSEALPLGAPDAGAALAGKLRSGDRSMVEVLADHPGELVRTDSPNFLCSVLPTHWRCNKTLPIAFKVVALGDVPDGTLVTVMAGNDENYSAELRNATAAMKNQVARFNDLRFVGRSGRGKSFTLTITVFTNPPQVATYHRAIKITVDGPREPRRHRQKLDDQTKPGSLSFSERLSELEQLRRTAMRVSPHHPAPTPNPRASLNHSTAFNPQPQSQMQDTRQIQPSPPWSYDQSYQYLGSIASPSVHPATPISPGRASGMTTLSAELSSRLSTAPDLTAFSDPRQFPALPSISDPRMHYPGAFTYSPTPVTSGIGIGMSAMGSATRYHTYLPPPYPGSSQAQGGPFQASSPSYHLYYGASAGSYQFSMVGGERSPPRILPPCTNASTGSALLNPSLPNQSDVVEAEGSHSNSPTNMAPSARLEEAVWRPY
# Target sequence (Q13951 whole entry, looked up): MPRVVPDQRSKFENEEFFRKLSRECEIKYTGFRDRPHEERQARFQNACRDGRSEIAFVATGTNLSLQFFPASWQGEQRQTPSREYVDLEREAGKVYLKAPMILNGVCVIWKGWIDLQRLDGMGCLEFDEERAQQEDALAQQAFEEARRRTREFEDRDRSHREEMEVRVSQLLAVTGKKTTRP
#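 Doses: 20 µM compound in 1% DMSO | Material: Cerulean-labeled Runt domain protein | Amount: Each fluorescent fusion protein 100 nM | Schedule: Two 1 h room-temperature incubations shielded from light | Measured by: FRET fluorescence | Evaluation: Loss of energy transfer signal | Controls: Unlabeled CBFb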
# RanGTP-Imp inh – inhibitors of RanGTP-importin-beta interaction, primary screen, biochemical, FRET, CFP-Ran, YFP-importin-beta, homogeneous | AID 2216, 2009 | inhibition, % (concentration not given with the values) | actives 1.1% (n = 300,000) | cell-free CFP-Ran/YFP-importin-beta FRET ratio | Ran GTPase (GTP-bound) - importin-beta complex;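 active means more than half of the replicate wells show a fall in the fluorescence ratio signal beyond about 16%, limit read from the data, passing the limit was not always enough; inconclusive means exactly half of the replicate wells pass the set limit; inactive means fewer than half of replicates pass the limit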
# PKD1 kinase inh – inhibitors of human PKD1 kinase, biochemical, fluorescence polarization. AID 797, 2007. PKD1 kinase fluorescence polarization assay. inhibition, % (concentration not given with the values). actives 0.056% (n = 200,000)
# EBV gp42 block – Epstein-Barr virus gp42 inhibitors, primary screen, biochemical, uHTS, fluorescence polarization. Glycoprotein 42 (Epstein-Barr virus (strain AG876)), Q1HVG2. Fluorescence polarization binding assay, mP read-out. inhibition, % (tested at 21.74 µM). actives 0.42% (n = 220,000)
# MEX-5 binding – MEX-5 zinc finger RNA-binding disruptors – biochemical, C. elegans, fluorescence polarization, MLPCN library, primary screen; Zinc finger protein mex-5 (Caenorhabditis elegans), Q9XUB2; MEX-5/FITC-TCR2 RNA binding; stronger effect = lower value; activity score (negative = inhibition of binding), % at 10 µM; actives 0.38% (n = 300,000);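 active means inhibition past about -25% in most replicates, and total fluorescence under double the plate's negative control median, limit read from the data; inconclusive means replicates evenly split on the limit, or fluorescence at least double controls; inactive means too little inhibition in most replicates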
# Runt-SMMHC FRET – inhibitors of RUNX1 Runt–CBFb-SMMHC binding, primary screen, biochemical, FRET, Cerulean-Runt, Venus-CBFb-SMMHC, uHTS | Runt-related transcription factor 1 (Homo sapiens) + Core-binding factor subunit beta … | Cerulean-Runt/Venus-CBFb-SMMHC FRET ratio 530/480, 1 h | inhibition, % at 20 µM | actives 0.74% (n = 220,000) | AID 1434, 2008;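 active means mean inhibition across duplicate retests at 20 µM reaching about 50%, limit read from the data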;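 further: inhibitors lower the FRET ratio by blocking Runt binding to CBFb-SMMHC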
# Numbers stand for hits; . = inactive; ? = inconclusive; / = no result given. Unless noted, no stated cut-off is given here; in the data, active means inhibition above about 50%; inactive means the rest.
SMILES,Runt-CBFb FRET,RanGTP-Imp inh,PKD1 kinase inh,EBV gp42 block,MEX-5 binding,Runt-SMMHC FRET
CCN1CCc2c(sc(NC(=O)c3ccc(S(=O)(=O)N4CCOCC4)cc3)c2C(N)=O)C1,.,?,.,.,.,.
O=C1CCc2cc(S(=O)(=O)NCCC(=O)NC3CCCCC3)ccc2N1,/,?,/,/,.,/
COC(=O)c1cc(C)nc(N)c1C#N,.,.,.,.,.,.
COCCN(C(=O)COC(=O)CSc1ccc2ccccc2c1)c1c(N)n(Cc2ccccc2)c(=O)[nH]c1=O,/,.,/,/,.,/
CN1C(=O)/C(=C2\SC(=S)N(CCCCCC(=O)O)C2=O)c2ccccc21,.,.,/,72.8,.,.
Cc1cc(=O)n2[nH]c(=O)c(N=Nc3ccccc3)c2[nH]1,.,.,.,.,-82,.
COC(=O)c1c(N)n(-c2cc(OC)cc(OC)c2)c2nc3ccccc3nc12,/,/,.,/,/,/
COC(=O)c1ccc(/C=C(\C#N)C(=O)NC(C)c2ccccc2)cc1 (stereo not drawn),.,/,.,.,.,.
COc1ccc(Cl)cc1N=Cc1c(O)c2ccccc2oc1=O,/,.,/,/,.,/
CC(C)(C)c1cc[n+](-c2[nH]c(=O)sc2/C=N/NC(=O)c2ccccc2[O-])cc1,/,.,/,/,.,/
CC1(C)c2ssc(=S)c2-c2ccccc2N1C(=O)c1ccco1,122.0,.,.,.,.,.
CCOC(=O)c1c(Nc2ccccc2N)cc(C)nc1C,.,/,.,81,/,.
COc1ccccc1NC(=O)CNC(=O)c1ccccc1C,.,24,.,.,.,.
CCOC(=O)C1C(=O)C=C(/C=C/c2ccc(N(C)C)cc2)CC1c1ccccc1 (stereo not drawn),.,.,.,103,?,.
CCOC(=O)N1CCC(=NNc2nc3ccccc3s2)CC1,.,.,/,.,.,.
COc1ccc(C(=O)N2c3ccccc3C=CC2C#N)cc1 (stereo not drawn),.,.,.,.,.,.
Cc1ccccc1NC(=O)Cc1nc(COC(=O)c2cc(Cl)ccc2O)cs1,/,.,/,/,.,/
O=C1CNC(=S)N1CCc1ccc(O)c(O)c1,.,.,/,.,-30.0,.
COc1nc(NC(=O)c2ccc(F)cc2)nc(OC)c1-c1ccccc1,/,.,/,/,.,/
CCN1CCC2(CC1)C(C#N)=C(N)Oc1c2sc2nc(C)cc(C)c12,.,28,.,.,.,.
C#CCOCCOCCOCCNc1nc(N2CCN(C(=O)[C@H]([C@@H](C)CC)n3cc([C@@H](N)CO)nn3)CC2)nc(N2CCN(C(=O)[C@H]([C@@H](C)CC)n3cc([C@@H](N)CC(C)C)nn3)CC2)n1,.,.,.,.,-38,.
CCOC(=O)Cc1csc(NC(=O)c2sc3nc4cc(C)ccc4cc3c2N)n1,.,.,.,.,-50,.
CCn1cc(C(=O)NCc2ccccn2)c(=O)c2cc(S(=O)(=O)N3CCCCC3)ccc21,.,.,.,111,-72,.
COc1ccc(CCNS(=O)(=O)c2ccc(Br)cc2)cc1OC,/,.,/,/,.,/
Cc1cnc(CNC(=O)C2CCC(=O)N(Cc3ccc(Cl)cc3)C2)[nH]1 (stereo not drawn),/,.,/,/,.,/
Cc1cc(C)cc(N=Cc2c(O)c3ccccc3oc2=O)c1,.,.,.,.,.,87
CCCCOc1ccc(N(CC(=O)NCc2ccccc2)C(=O)c2csnn2)cc1,/,?,/,/,.,/
